Tests used:
Neutrophil collagenase [1] = biological target: T1, Neutrophil collagenase (Homo sapiens, UniProt P22894); assay: Inhibition of MMP8 (unknown origin) using Mca-KLPGL-Dnp-AR as substrate at 100 uM preincubated for 30 mins followed by substrate addition measured after 1 hr by fluorescence assay relative to control
Summary of the method: (§1)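 Inhibitor as 10-point 1:3 dilutions from 300 μM, 30 min at RT. Substrate added from a 30 μM 3× solution. Single fluorescence read (ex 324/em 393 nm) after 1 h at RT.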
Target sequence in this assay (P22894 101-467 limits assumed): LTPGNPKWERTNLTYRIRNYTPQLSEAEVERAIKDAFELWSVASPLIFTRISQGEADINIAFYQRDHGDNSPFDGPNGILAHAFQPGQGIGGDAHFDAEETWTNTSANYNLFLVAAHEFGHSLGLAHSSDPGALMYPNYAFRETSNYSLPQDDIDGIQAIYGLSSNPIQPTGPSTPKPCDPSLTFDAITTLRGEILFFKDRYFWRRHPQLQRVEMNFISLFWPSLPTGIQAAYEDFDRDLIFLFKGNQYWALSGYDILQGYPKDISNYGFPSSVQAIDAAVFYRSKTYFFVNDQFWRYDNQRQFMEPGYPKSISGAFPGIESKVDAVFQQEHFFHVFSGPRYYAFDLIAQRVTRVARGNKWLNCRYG

[2] = biological target: T2, Disintegrin and metalloproteinase domain-containing protein 17 (Homo sapiens, UniProt P78536); assay: Inhibition of ADAM17 (unknown origin) preincubated for 30 mins followed by substrate addition measured every 30 mins for 2 hrs by fluorescence assay
Summary of the method: (§2)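 Enzyme at 30 nM (3× solution) in 10 mM Hepes, 0.001% Brij-35, pH 7.5. Inhibitor series of 10 points, 1:3, from 300 μM, preincubated 30 min at RT. Glycosylated substrate added from a 30 μM 3× solution. Fluorescence (ex 360/em 460 nm) read every 30 min for 2 h. Inhibition taken from hydrolysis rates against substrate-only and substrate-plus-enzyme wells.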

[3] = biological target: T3, Disintegrin and metalloproteinase domain-containing protein 10 (Homo sapiens) (UniProt O14672); assay: Inhibition of ADAM10 (unknown origin) at 100 uM preincubated for 30 mins followed by substrate addition measured every 30 mins for 2 hrs by fluorescence assay relative to control; summary of the method: as §2
T3 sequence (whole entry): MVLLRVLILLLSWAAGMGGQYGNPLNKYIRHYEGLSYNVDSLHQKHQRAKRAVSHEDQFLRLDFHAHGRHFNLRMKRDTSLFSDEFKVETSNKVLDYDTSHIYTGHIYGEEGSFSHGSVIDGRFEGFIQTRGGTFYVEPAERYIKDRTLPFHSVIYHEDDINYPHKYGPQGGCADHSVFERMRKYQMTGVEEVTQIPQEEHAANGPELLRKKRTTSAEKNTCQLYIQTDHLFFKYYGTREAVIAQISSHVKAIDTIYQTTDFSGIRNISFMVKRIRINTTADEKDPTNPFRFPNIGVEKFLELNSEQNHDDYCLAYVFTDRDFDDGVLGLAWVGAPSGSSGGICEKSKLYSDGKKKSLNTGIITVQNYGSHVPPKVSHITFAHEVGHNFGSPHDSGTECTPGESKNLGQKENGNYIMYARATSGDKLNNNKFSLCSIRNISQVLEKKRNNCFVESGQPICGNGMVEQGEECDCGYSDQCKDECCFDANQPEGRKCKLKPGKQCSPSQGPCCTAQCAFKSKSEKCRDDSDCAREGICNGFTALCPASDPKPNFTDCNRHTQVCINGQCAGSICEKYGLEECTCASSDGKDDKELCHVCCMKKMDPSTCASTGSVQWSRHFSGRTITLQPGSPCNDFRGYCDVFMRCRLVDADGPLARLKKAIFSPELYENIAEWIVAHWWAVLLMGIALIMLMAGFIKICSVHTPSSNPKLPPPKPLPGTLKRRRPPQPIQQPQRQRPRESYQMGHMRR

[4] = biological target: T4, Matrix metalloproteinase-14 (Homo sapiens, UniProt P50281); assay: Inhibition of MMP14 (unknown origin) using Mca-KLPGL-Dnp-AR as substrate preincubated for 30 mins followed by substrate addition measured after 1 hr by fluorescence assay; summary of the method: as §1
[5] = biological target: T2, Disintegrin and metalloproteinase domain-containing protein 17; assay: Inhibition of ADAM17 in human A549 cells assessed as effect on PMA-stimulated TGFalpha shedding up to 100 uM preincubated for 1 hr followed by PMA stimulation measured after 1 hr by ELISA; assay type: cell-based
Summary of the method: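 TGFα shedding from PMA-treated A549 cells tested up to 100 μM. Marimastat at 10 μM served as control, with a non-PMA-treated control included; soluble TGFα measured in the supernatant.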

Neutrophil collagenase [6] = biological target: T1, Neutrophil collagenase; assay: Inhibition of MMP8 (unknown origin) using Mca-KLPGL-Dnp-AR as substrate preincubated for 30 mins followed by substrate addition measured after 1 hr by fluorescence assay; summary of the method: as §1
Target sequence in this assay (P22894 whole entry): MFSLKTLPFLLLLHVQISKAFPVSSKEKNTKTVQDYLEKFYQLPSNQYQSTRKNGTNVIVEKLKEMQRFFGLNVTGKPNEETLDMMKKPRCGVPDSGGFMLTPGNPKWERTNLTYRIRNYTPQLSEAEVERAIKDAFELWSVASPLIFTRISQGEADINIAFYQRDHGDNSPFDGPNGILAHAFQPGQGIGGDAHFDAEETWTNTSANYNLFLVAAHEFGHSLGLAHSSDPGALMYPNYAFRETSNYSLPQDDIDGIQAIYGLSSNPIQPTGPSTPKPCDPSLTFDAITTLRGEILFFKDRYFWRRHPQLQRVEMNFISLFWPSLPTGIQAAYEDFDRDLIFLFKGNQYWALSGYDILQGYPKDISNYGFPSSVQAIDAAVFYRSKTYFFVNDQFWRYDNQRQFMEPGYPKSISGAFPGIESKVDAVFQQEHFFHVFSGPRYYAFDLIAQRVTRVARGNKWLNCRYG

[7] = biological target: T2, Disintegrin and metalloproteinase domain-containing protein 17; assay: Inhibition of ADAM17 in human HT1080 cells assessed as inhibition of PMA-stimulated PTK7 L622D mutant shedding at 25 to 100 uM after 16 hrs by Western blot analysis; assay type: cell-based; details: HT-1080
Summary of the method: (§3)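 PTK7 shedding tested at 25, 50 and 100 μM in PMA-stimulated cells. HT1080 fibrosarcoma cells carried the L622D PTK7 mutant uncleavable by MT1-MMP; SW480 colorectal cells expressed wild-type PTK7 endogenously. Soluble PTK7 was detected.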

[8] = biological target: T2, Disintegrin and metalloproteinase domain-containing protein 17; assay: Inhibition of ADAM17 in human A549 cells assessed as inhibition of PMA-stimulated heregulin shedding at 40 uM incubated for 1 hr followed by PMA stimulation measured after 1 hr; assay type: cell-based
Summary of the method: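 Heregulin shedding in A549 cells, with all compounds tested at 40 μM.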

[9] = biological target: T2, Disintegrin and metalloproteinase domain-containing protein 17; assay: Inhibition of ADAM17 (unknown origin) at 100 uM preincubated for 30 mins followed by substrate addition measured every 30 mins for 2 hrs by fluorescence assay relative to control; summary of the method: as §2
[10] = biological target: T4, Matrix metalloproteinase-14; assay: Inhibition of MMP14 (unknown origin) using Mca-KLPGL-Dnp-AR as substrate at 100 uM preincubated for 30 mins followed by substrate addition measured after 1 hr by fluorescence assay relative to control
[11] = biological target: T2, Disintegrin and metalloproteinase domain-containing protein 17; assay: Inhibition of ADAM17 in HTSMC assessed as inhibition of LPS-stimulated IL-8 shedding at 10 uM preincubated for 30 mins followed by LPS challenge measured after 4 to 24 hrs by ELISA
Summary of the method: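 HTSMCs stimulated with LPS for IL-8 release; compounds at 10 μM. Mean ± SEM, n = 3 from three independent experiments; one-way ANOVA with Dunnett post hoc test.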

[12] = Cytotoxicity against CHOK1 cells assessed as inhibition of cell viability up to 33 uM after 72 hrs by CellTiter-Glo assay; assay type: cell-based, Cricetulus griseus; details: chinese hamster, cho-k1, 72 h
[13] = biological target: T5, Disintegrin and metalloproteinase domain-containing protein 10 (Homo sapiens, UniProt O14672); assay: Inhibition of ADAM10 (unknown origin) preincubated for 30 mins followed by substrate addition measured every 30 mins for 2 hrs by fluorescence assay; summary of the method: as §2
T5 sequence (O14672 whole entry): T3 sequence (whole entry)

[14] = biological target: T2, Disintegrin and metalloproteinase domain-containing protein 17; assay: Inhibition of ADAM17 in human SW480 cells assessed as inhibition of PMA-stimulated wild type PTK7 shedding at 25 to 100 uM after 16 hrs by Western blot analysis; assay type: cell-based; summary of the method: as §3
ADAM17 (Homo sapiens) = assay: Inhibition of ADAM17 in human SW480 cells assessed as inhibition of PMA-stimulated wild type PTK7 shedding at 25 to 100 uM after 16 hrs by Western blot analysis
[15] = biological target: T3, Disintegrin and metalloproteinase domain-containing protein 10 (Homo sapiens); assay: Inhibition of ADAM10 in HTSMC assessed as inhibition of constitutive release of fractalkine/CX3CL1 at 10 uM preincubated for 30 mins measured after 4 to 24 hrs by ELISA
A549 = assay: Cytotoxicity against human A549 cells assessed as inhibition of cell viability up to 33 uM after 72 hrs by CellTiter-Glo assay; assay type: cell-based; details: a549, 72 h

T2 sequence (P78536 whole entry, the tested form may be a part): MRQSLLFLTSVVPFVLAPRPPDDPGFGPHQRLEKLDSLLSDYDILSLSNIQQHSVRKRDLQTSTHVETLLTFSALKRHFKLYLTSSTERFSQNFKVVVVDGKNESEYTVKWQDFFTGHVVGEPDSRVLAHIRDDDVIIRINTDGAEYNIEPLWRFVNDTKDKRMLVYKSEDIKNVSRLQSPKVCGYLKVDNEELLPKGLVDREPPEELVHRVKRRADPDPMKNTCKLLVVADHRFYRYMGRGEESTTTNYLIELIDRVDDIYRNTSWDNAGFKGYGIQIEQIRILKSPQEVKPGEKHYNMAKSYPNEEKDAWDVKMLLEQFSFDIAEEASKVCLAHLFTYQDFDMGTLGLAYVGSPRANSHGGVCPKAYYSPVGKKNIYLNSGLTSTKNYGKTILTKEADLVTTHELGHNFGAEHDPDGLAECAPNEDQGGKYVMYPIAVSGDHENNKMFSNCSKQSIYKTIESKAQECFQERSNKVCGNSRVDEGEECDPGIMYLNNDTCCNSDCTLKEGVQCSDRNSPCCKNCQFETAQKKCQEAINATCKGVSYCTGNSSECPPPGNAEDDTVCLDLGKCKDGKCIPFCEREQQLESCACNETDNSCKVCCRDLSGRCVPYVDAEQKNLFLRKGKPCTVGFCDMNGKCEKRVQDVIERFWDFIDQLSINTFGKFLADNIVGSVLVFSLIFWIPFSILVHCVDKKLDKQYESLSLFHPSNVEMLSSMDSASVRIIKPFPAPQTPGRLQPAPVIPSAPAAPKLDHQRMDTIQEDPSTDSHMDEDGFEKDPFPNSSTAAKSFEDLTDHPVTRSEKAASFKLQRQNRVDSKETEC

Row | inhibition (Neutrophil collagenase [1]) | IC50 [2] | inhibition [3] | IC50 [4] | inhibition [5] | IC50 (Neutrophil collagenase [6]) | inhibition [7] | inhibition [8] | inhibition [9] | inhibition [10] | inhibition [11] | IC50 [13] | inhibition [14] | inhibition (ADAM17 (Homo sapiens)) | inhibition [15] | Compound | Activity [12] | Activity (A549)
1 | 28% | 5.4 µM | 0% | > 100 µM | 0% | > 100 µM | 0% | 0% | 100% | 27% | 18% | > 100 µM | 0% | 0% | 0% | O=C1NC[C@H](Cc2ccccc2)N(C[C@@H]2CCCN2C[C@@H](CC2CCCCC2)N2C[C@H](Cc3ccc(O)cc3)N(CCc3ccccc3)C(=O)C2=O)C1=O | Non-toxic | Non-toxic
2 | 0% | 5.7 µM | 0% | > 100 µM | 0% | > 100 µM | 0% | 0% | 100% | 0% | 62% | > 100 µM | 0% | 0% | 0% | CCCC[C@H]1CN([C@@H](Cc2ccc(O)cc2)CN2CCC[C@H]2CN2C(=O)C(=O)NC[C@H]2Cc2ccc3ccccc3c2)C(=O)C(=O)N1CCC12CC3CC(CC(C3)C1)C2 | Non-toxic | Non-toxic
3 | 13% | 4.2 µM | 0% | > 100 µM | 0% | > 100 µM | 25% | 100% | 95% | 25% | 36% | > 100 µM | 0% | 0% | 0% | O=C1NC[C@@H](Cc2ccc(O)cc2)N(C[C@@H]2CCCN2C[C@@H](Cc2ccc3ccccc3c2)N2CC(Cc3ccc(O)cc3)N(CCC34CC5CC(CC(C5)C3)C4)C(=O)C2=O)C1=O (single isomer, unassigned) | Non-toxic | Non-toxic
